# Source: PubChem (several laboratories)
# Sampled rows, rich in hits. Any-hit rate of the full collection: about 4.1%.
# NF-kB neuron act: compounds increasing NF-kB expression in human neuronal cells; NF-kB reporter expression; stronger effect = higher value; fold change at 12.5 µM; 190,000 compounds, 1.6% hits; AID 1239; in the data active means fold change above about 3.3
# FLuc act counter: affects firefly luciferase, flagging false hits in luciferase stimulation screens; activation factor at 10 µM; ATPlite luciferase biochemical, luminescence, 10 min; 0 = ATP-free wells, 1 = DMSO control; 200,000 tested, under 10 active;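 active means luciferase activation factor, scaled between plate controls, of at least 2 with compound at 10 µM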
# Target sequence (P08659 whole entry, looked up): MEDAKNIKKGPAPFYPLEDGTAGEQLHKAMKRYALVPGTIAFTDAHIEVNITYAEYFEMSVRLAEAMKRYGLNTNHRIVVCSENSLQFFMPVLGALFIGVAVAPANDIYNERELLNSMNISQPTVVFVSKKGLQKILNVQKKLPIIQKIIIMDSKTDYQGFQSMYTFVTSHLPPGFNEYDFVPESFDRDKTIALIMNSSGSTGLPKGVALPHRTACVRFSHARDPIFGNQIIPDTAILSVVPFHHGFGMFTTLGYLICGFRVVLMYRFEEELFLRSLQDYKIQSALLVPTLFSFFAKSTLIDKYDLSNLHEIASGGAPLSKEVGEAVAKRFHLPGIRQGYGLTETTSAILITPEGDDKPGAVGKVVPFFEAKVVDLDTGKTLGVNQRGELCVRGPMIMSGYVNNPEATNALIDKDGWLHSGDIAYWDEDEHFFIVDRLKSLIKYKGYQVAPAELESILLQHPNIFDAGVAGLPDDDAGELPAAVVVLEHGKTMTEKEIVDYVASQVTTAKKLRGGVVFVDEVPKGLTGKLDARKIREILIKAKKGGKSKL
#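 Material: luciferase plus luciferin reagent, cell-free. Medium: PBS buffer for ATP. Also added: ATP substrate, dispensed from a 10.24 µM working solution in PBS. Doses: test compounds dosed from 2 mM stocks in 100% DMSO. Incubation: 10 min post-reagent at room temperature. Technique: light output (luminescence). Read-out basis: luminescence gain marking luciferase activators.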
# FLuc inh counter: Photinus pyralis luciferase inhibition counter-screen. P08659. ATPLite firefly luciferase biochemical luminescence, 10 min. inhibition, % at 10 µM. 200,000 compounds, 1.5% hits. AID 1006;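 active means inhibition above about 50% when tested at 10 µM, limit read from the data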
# APP 5'UTR act: APP 5'UTR luciferase reporter activation. 190,000 compounds, 1% hits. activation, % at 2 µM. SH-SY5Y APP 5'UTR luciferase reporter, luminescence; zero percent = DMSO vehicle wells;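 active means activation above a set limit, based on mean plus 3 SD of controls, cut at about 140% in these data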
# STAT1 activator: increases IFN-gamma driven STAT1 reporter signal. NIH 3T3 STAT1-luciferase reporter, luminescence; 100% = IFN-gamma alone, no compound. activation (% of control), % at 5.5 µM. 200,000 compounds, 2.6% hits. AID 932;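 active means activation above the screen-wide mean activation plus 3 SD, cut at about 130% in these data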;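 further: raw ratio to IFN-gamma control signal so 100% means no change and 0% no light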
# STAT1 act conf: STAT1 activation, confirmation assay; NIH 3T3 STAT1-luciferase reporter, IFN-gamma potentiation, luminescence; 100% = IFN-gamma EC80 alone, no compound; activation (% of control), % at 5.7 µM; shares compounds with STAT1 activator; 1,200 compounds, 97% hits; AID 1262;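 active means activation above a set limit carried over from the earlier primary STAT1 screen, cut at about 140% in these data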;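 further: simple ratio to median IFN-gamma plus DMSO wells so 0% means no light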
# NFkB act: activates NF-kappaB, counter-screen to STAT1 activators. shares compounds with STAT1 activator. activation (% of control), % at 5.7 µM. 1,200 compounds, 43% hits. HEK293T NF-kB luciferase reporter, TNF-alpha stimulated, luminescence; 100% = TNF-alpha with vehicle only;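 active means activation above the mean of solvent-only control wells plus 3 SD, set per campaign, cut at about 130% in these data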;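 further: TNF-alpha given at a submaximal dose yielding about 80% of full reporter signal; values are well signal over median control so 100% means no change and 0% no light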
# STAT3 act 2: human STAT3 activation in STAT1 activator counter-screen; shares compounds with STAT1 activator; U3A cells STAT3-luciferase reporter, IL-6, luminescence; cells lack STAT1; 100 = IL-6 alone, no compound effect; activation (% of control), % at 5.7 µM; 1,200 compounds, 46% hits; AID 1316;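 active means activation above the solvent-only control well mean plus 3 SD, set per plate batch, cut at about 110% in these data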;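 further: 0% = no luminescence and 100% = median IL-6 plus DMSO wells; higher means more STAT3 reporter activation so hits are non-selective activators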
# * marks the source's active call; other numbers are inactive results; / = not tested or not shown.
SMILES,NF-kB neuron act,FLuc act counter,FLuc inh counter,APP 5'UTR act,STAT1 activator,STAT1 act conf,NFkB act,STAT3 act 2
CCOC(=O)c1sc(NC(=O)Nc2ccccc2Cl)cc1C,4.2*,0.2,80*,220*,186*,295*,113,96
O=C(Nc1ccc2c(c1)CCC2)c1cccc(F)c1,6.8*,0.6,41,170*,162*,202*,131,102
COc1cccc(-c2nc3ccccc3s2)c1,7.8*,0.3,75*,143*,156*,207*,121,118*
COc1ccc(-n2ncc3c(NC(C)C)ncnc32)cc1,4*,0.2,77*,151*,151*,246*,109,96
O=C(Nc1ccncc1)c1sc2ccccc2c1Cl,1.4,0.8,16,61,121,/,/,/
CCOc1ccc(-c2nnn(CC(=O)NCc3ccccc3)n2)cc1,1.2,1,2,-5,100,/,/,/
COc1ccc(CNC(=O)COc2ccc(C)nc2[N+](=O)[O-])cc1,1.1,1,-4,-15,100,/,/,/
O=C(Nc1ccc2c(c1)CCC2)c1ccccc1Br,1.1,0.7,30,219*,154*,218*,138*,112*
CC(C)c1ccc(COc2ccc(C(=O)N3CCOCC3)cc2)cc1,1.1,1,-4,9,83,/,/,/
Cn1ccc(C(=O)Nc2ccc(Br)cc2Br)n1,7.6*,0.8,21,143*,168*,200*,124,102
COc1ccc(C(=O)Nc2nc3ccccc3s2)cc1OC,3.6*,0.8,21,139*,174*,227*,155*,114*
Nc1c(C(=O)C2CC2)sc2nc3c(cc12)CCC3,5.4*,0.8,19,120,162*,189*,135*,108
NC(=O)c1ccccc1-c1nc(-c2ccccc2)no1,1.8,0.9,7,57,113,/,/,/
CC(=O)N1CCC2(CC1)C(C#N)=C(N)Oc1n[nH]c(C)c12,0.94,1,-3,0,106,/,/,/
CC(=NC1CC1)c1c(-c2ccccc2)[nH]n(-c2nc3ccccc3s2)c1=O,0.89,1,-2,6,114,/,/,/
Cc1ccsc1/C=N/NC(=O)c1sccc1C,3.2,0.7,28,136*,153*,173*,130,112*
O=C(CCc1ccccc1)Nc1cc2c(cc1Cl)OCCO2,2.5,0.9,8,82,158*,181*,139*,115*
Cc1ccc(C)c(SCC(=O)OC/C(O)=C(\C#N)c2nc3ccccc3[nH]2)c1,2.2,1,-5,4,91,/,/,/
CCOC(=O)Nc1sc(C)c(C)c1C(N)=O,1.2,1,-1,-7,93,/,/,/
CCC(NC(=O)NCc1cccnc1)(C(F)(F)F)C(F)(F)F,0.98,1.2,-16,-16,100,/,/,/
Cc1cc(C(=O)N(C)CC(=O)Nc2ccccc2C(F)(F)F)c(C)o1,0.96,1,-4,11,102,/,/,/
O=C(/C=C/c1ccc(F)cc1)Nc1nc2ccccc2[nH]1,1.9,0.8,22,161*,154*,189*,119,91
COc1cccc(/C=N/n2c(SC)nnc2-c2ccccc2)c1O,0.99,1,-1,-22,96,/,/,/
Oc1[nH]c2ccccc2c1C=Nc1ccc2c(c1)OCO2,4.9*,0.6,36,141*,192*,263*,144*,103
N/C(=N\OC(=O)COc1ccc(Cl)cc1Cl)c1ccncc1,6.2*,0.8,17,175*,155*,206*,146*,124*
